From ChEMBL document CHEMBL3351972, “Indole-3-ethylsulfamoylphenylacrylamides: potent histone deacetylase inhibitors with anti-inflammatory activity” (Eur J Med Chem, 2014)
Active and inactive are the calls of the source. The rule behind the calls is not given here.

Columns and labels:
RAW264.7 [1] = test: Toxicity against mouse RAW264.7 cells assessed as reduction in cell viability at 0.01 to 1 uM incubated for 24 hrs by MTT assay; assay type: cell-based; details: raw264.7, 24 h
Method in brief: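 Macrophages were exposed to compound at 0.01–1 for 24 h. Viability was then assessed by MTT assay.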

RAW264.7 [2] = test: Anti-inflammatory activity in LPS-stimulated mouse RAW264.7 cells assessed as suppression of iNOS protein expression at 0.01 to 1 uM pre-incubated for 30 mins before LPS stimulation for 24 hrs by Western blotting method; assay type: functional, cell-based
Method in brief: (§1)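 RAW 264.7 cells (1 × 10⁶/well) were pretreated with compound at 0.01–1 for 30 min, then stimulated with LPS (25 ng/mL) for 24 h. Whole-cell extracts were cleared at 17,000 g for 30 min at 4 °C, and protein was measured by Bradford. Blots were blocked in 5% milk/TBST, probed with primary antibody overnight at 4 °C, then HRP secondary (1:1000) 1 h RT. Data are mean ± SEM of three replicates, compared with the LPS-only group.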

RAW264.7 [3] = test: Anti-inflammatory activity in LPS-stimulated mouse RAW264.7 cells assessed as suppression of COX2 protein expression at 0.01 to 1 uM pre-incubated for 30 mins before LPS stimulation for 24 hrs by Western blotting method; assay type: functional, cell-based; method in brief: as §1
[4] = molecular target: Transcription factor p65 (Mus musculus) (UniProt Q04207); test: Inhibition of p65 phosphorylation in LPS-stimulated mouse RAW264.7 cells at 0.01 to 1 uM pre-incubated for 30 mins before LPS stimulation for 24 hrs by Western blotting method; assay type: cell-based; method in brief: as §1
Sequence of Transcription factor p65 (Mus musculus) (Q04207 whole entry): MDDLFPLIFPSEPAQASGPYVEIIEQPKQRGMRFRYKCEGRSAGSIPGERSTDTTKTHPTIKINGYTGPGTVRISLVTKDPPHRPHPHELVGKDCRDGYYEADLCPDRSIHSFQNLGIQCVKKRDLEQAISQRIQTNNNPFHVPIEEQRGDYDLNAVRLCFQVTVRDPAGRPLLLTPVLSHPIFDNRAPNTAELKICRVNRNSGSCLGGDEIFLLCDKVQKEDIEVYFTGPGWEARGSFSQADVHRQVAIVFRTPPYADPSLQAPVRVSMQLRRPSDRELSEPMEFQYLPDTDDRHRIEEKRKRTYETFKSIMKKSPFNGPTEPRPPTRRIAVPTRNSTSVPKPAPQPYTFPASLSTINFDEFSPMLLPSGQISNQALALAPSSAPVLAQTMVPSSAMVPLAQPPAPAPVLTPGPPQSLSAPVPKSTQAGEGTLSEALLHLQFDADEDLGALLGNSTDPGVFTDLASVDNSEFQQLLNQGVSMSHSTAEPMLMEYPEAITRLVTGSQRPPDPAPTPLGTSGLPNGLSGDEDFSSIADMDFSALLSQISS

Rattus norvegicus [5] = test: Anti-inflammatory activity in Wistar rat model of carrageenan-induced edema assessed as reduction in right hind paw thickness at 20 mg/kg, po dosed 1 hour before carrageenan injection measured 3 hrs post carrageenan challenge by digital plethysmometry; assay type: functional, organism-based; set-up: dose 20 mg/kg
Method in brief: (§2)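 Male Wistar rats (7 weeks) were randomised into eight groups. They were dosed orally 1 h before carrageenan: vehicle (1% carboxymethyl cellulose + 0.5% Tween 80), test suspensions at 20 mg/kg, or indomethacin as positive control at 1 mg/kg. Carrageenan (0.5% w/v in saline) was injected intradermally into the base of the right hind paw. Paw change was read at 3 h by digital caliper and plethysmometer.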

Histone deacetylase = test: Inhibition of HDAC in human HeLa cells nuclear extracts incubated for 30 mins by fluorescent assay; assay type: cell-free
RAW264.7 [6] = test: Anti-inflammatory activity in LPS-stimulated mouse RAW264.7 cells assessed as suppression of nitric oxide production pre-incubated for 1 hr before LPS stimulation for 24 hrs by Griess reagent based assay; assay type: functional, cell-based
Method in brief: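 Nitrite concentration was quantified against a standard dilution series of sodium nitrite.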

RAW264.7 [7] = test: Anti-inflammatory activity in LPS-stimulated mouse RAW264.7 cells assessed as suppression of TNFalpha production pre-incubated for 1 hr before LPS stimulation for 24 hrs by ELISA method; assay type: functional, cell-based
Method in brief: (§3)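 IL-6 and TNF-α were measured by ELISA. RAW 264.7 cells (1 × 10⁶) were plated and pretreated with or without compound for 1 h, then stimulated with LPS (25 ng/mL) for 24 h at 37 °C.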

RAW264.7 [8] = test: Anti-inflammatory activity in LPS-stimulated mouse RAW264.7 cells assessed as suppression of IL6 production pre-incubated for 1 hr before LPS stimulation for 24 hrs by ELISA method; assay type: functional, cell-based; method in brief: as §3
RAW264.7 [9] = test: Anti-inflammatory activity in LPS-stimulated mouse RAW264.7 cells assessed as suppression of PGE2 production pre-incubated for 1 hr before LPS stimulation for 24 hrs by enzyme immunoassay method; assay type: functional, cell-based
Method in brief: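 RAW 264.7 cells (1 × 10⁶) were treated with or without compound for 1 h, then stimulated with LPS (25 ng/mL) for 24 h at 37 °C. PGE₂ in culture supernatants was measured by EIA kit.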

[10] = Retention time of the compound by HPLC method; assay type: physicochemical
RAW264.7 [11] = test: Inhibition of HDAC in mouse RAW264.7 cells assessed as increase in histone H3 acetylation at > 0.1 uM incubated for 24 hrs by Western blotting method
Rattus norvegicus [12] = test: Anti-inflammatory activity in Wistar rat model of carrageenan-induced edema assessed as reduction in right hind paw thickness at 1 mg/kg, po dosed 1 hour before carrageenan injection measured 3 hrs post carrageenan challenge by digital plethysmometry; assay type: functional, organism-based; set-up: dose 1 mg/kg; method in brief: as §2

| inhibition [4] | IC50 (Histone deacetylase) [nM] | IC50 (RAW264.7 [6]) [nM] | IC50 (RAW264.7 [7]) [nM] | IC50 (RAW264.7 [8]) [nM] | IC50 (RAW264.7 [9]) [nM] | Retention_time [10] [min] | SMILES | Activity (RAW264.7 [1]) | inhibition (RAW264.7 [2]) | inhibition (RAW264.7 [3]) | inhibition (Rattus norvegicus [5]) | inhibition (RAW264.7 [11]) | inhibition (Rattus norvegicus [12]) |
| --- | --- | --- | --- | --- | --- | --- | --- | --- | --- | --- | --- | --- | --- |
| Dose-dependent effect | 7.9 | 360 | 1500 | 13 | 320 | 23.3 | Cc1[nH]c2ccccc2c1CCNS(=O)(=O)c1cccc(/C=C/C(=O)NO)c1 | Non-toxic | Active | Active | Active | Active |  |
| Dose-dependent effect | 3.3 | 300 | 800 | 14 | 150 | 25.96 | Cc1c(CCNS(=O)(=O)c2ccc(/C=C/C(=O)NO)cc2)c2ccccc2n1C | Non-toxic | Active | Active | Active | Active |  |
| Dose-dependent effect | 2.8 | 740 | 480 | 20 | 330 | 23.3 | Cc1[nH]c2ccccc2c1CCNS(=O)(=O)c1ccc(/C=C/C(=O)NO)cc1 | Non-toxic | Active | Active | Active | Active |  |
|  | 43.9 | 3700 | > 10000 | 31 | 7200 | 25.18 | O=C(/C=C/c1ccc(S(=O)(=O)N2CCc3c([nH]c4ccccc34)C2)cc1)NO |  |  |  |  |  |  |
|  |  | 2200 | 4700 | 0.059 | 8280 |  | O=C(/C=C/c1cccc(S(=O)(=O)Nc2ccccc2)c1)NO [BELINOSTAT] |  |  |  |  |  |  |
|  |  |  |  |  |  |  | COc1ccc2c(c1)c(CC(=O)O)c(C)n2C(=O)c1ccc(Cl)cc1 |  |  |  |  |  | Active |
|  | 771.8 | > 10000 | > 10000 | 23.9 | > 10000 | 21.88 | Cc1[nH]c2ccccc2c1CCNS(=O)(=O)c1ccc(C(=O)NO)cc1 |  |  |  |  |  |  |
| Dose-dependent effect | 3.4 | 260 | 730 | 21 | 270 | 27.93 | CCn1c(C)c(CCNS(=O)(=O)c2ccc(/C=C/C(=O)NO)cc2)c2ccccc21 | Non-toxic | Active | Active | Active | Active |  |
|  | 47.4 | 1000 | > 10000 | 5.5 | 2900 | 25.51 | Cc1[nH]c2ccccc2c1CCN(C)S(=O)(=O)c1ccc(/C=C/C(=O)NO)cc1 |  |  |  |  |  |  |
|  | 6.6 | 740 | 1200 | 0.014 | 2200 | 22.17 | O=C(/C=C/c1ccc(S(=O)(=O)NCCc2c[nH]c3ccccc23)cc1)NO |  |  |  |  |  |  |
|  | 29.6 | 1200 | > 10000 | 5.9 | 2900 | 27.17 | CCN(CCc1c(C)[nH]c2ccccc12)S(=O)(=O)c1ccc(/C=C/C(=O)NO)cc1 |  |  |  |  |  |  |
|  | 5.7 | 290 | 620 | 32 | 1500 | 24.21 | Cn1cc(CCNS(=O)(=O)c2ccc(/C=C/C(=O)NO)cc2)c2ccccc21 |  |  |  |  |  |  |
|  | 7.3 | 3100 | 1500 | 0.14 | 3100 | 16.67 | CCN(CC)CCn1c(C)c(CCNS(=O)(=O)c2ccc(/C=C/C(=O)NO)cc2)c2ccccc21 |  |  |  |  |  |  |
|  | 9.2 | 1600 | > 10000 | 4.5 | 7400 | 28.67 | Cc1[nH]c2ccccc2c1CCN(C(C)C)S(=O)(=O)c1ccc(/C=C/C(=O)NO)cc1 |  |  |  |  |  |  |
